Our source for the Activity, IC50 and EC50 values is ChEMBL document CHEMBL5053483, “Structure-Activity Relationship Study of Dexrazoxane Analogues Reveals ICRF-193 as the Most Potent Bisdioxopiperazine against Anthracycline Toxicity to Cardiomyocytes Due to Its Strong Topoisomerase IIβ Interactions” (J Med Chem, 2021).

SMILES strings stand for the structures. Activity calls are given as the source filed them. The rule behind the calls is not given here.

Data set [1] has as its system HL-60. Description: Antiproliferative activity against human HL-60 cells at 100 uM after 72 hrs by XTT assay. The class given is functional, cell-based. In outline:
(§1)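 HL-60 (ATCC) grown in RPMI-1640 with 10% FBS and antibiotics at 37 °C, 5% CO2. Seeded at 10 000 cells/well, exposed to compound for 72 h. XTT/PMS (1 mg/mL XTT, 50 μM PMS in PBS) added, absorbance read at 450 nm after 4 h. Results as percent of DMSO control; four independent experiments.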
A general note: Formazan colour is commonly taken as a measure of viable cells.

Data set [2] is described as follows: Cytotoxicity against Wistar rat neonatal ventricular cardiomyocytes at 1.2 uM by LDH assay. In kind it is tissue-based. In outline: (§2)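 Neonatal rat ventricular cardiomyocytes from collagenase II digests, preplated 2 h, 400 000 cells/well. Kept in serum- and pyruvate-free DMEM/F12. Cells pretreated 3 h with compound (10–100 μM), then co-incubated 3 h with 1.2 μM daunorubicin or without it. After 48 h in drug-free medium, LDH released to the medium was measured at 340 nm as percent of total LDH; four experiments.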

In data set [3] the test system is HL-60. Description: Antiproliferative activity against human HL-60 cells after 72 hrs by XTT assay. In kind it is functional, cell-based. The conditions noted are these: HL-60, 72 h. In outline: as §1
Data set [4] concerns Neonatal ventricular cardiomyocytes. The data set is described as follows: (§3) Cardioprotective activity against DAU-induced cardiotoxicity in Wistar rat neonatal ventricular cardiomyocytes preincubated for 3 hrs followed by DAU addition for 3 hrs and further incubated for 48 hrs in drug free medium by LDH assay. The class given is functional, tissue-based. The settings on record: time 6.0 hrs. A digest of the protocol: as §2

The nature of data set [5]: as §3. In kind it is functional, tissue-based. In outline:
as §2

Data set [6] is described as follows: Metal chelating activity assessed as displacement of Fe3+ from DAU-Fe3+ complex measured for 10 mins by spectrophotometric method. A digest of the protocol:
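DAU–Fe3+ complex (3:1) placed in 50 mM Tris/150 mM KCl, pH 7.4, room temperature, at 45 μM DAU and 15 μM Fe3+ final. After 3 min of equilibration, compound (100 μM) was added, with EDTA or SIH as reference chelators. Absorbance at 600 nm followed for 10 min, and the endpoint absorbance was compared.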

The target of the next data set is DNA topoisomerase 2-beta (Homo sapiens, UniProt Q02880). The data set is described as follows: Inhibition of human TOP2B assessed as reduction in […] using kDNA as substrate incubated for 30 min. In outline:
(§4)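 Recombinant human TOP2A or TOP2B incubated with kDNA for 30 min at 37 °C. Buffer: 55 mM Tris-HCl pH 7.5, 135 mM NaCl, 10 mM MgCl2, 5 mM DTT, 0.1 mM EDTA, 3 mM ATP, 100 μg/mL BSA, 1% final DMSO. Compounds tested at 1–1000 μM. Products resolved on 1% agarose, SYBR Safe stained. Signal normalized to the untreated control on the same gel; three measurements.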

Data set [7] has as its target DNA topoisomerase 2-alpha (Homo sapiens, UniProt P11388). Description: Inhibition of human TOP2A assessed as reduction in […] using kDNA as substrate incubated for 30 min. In outline: as §4
For data set [8], the system named is HL-60. The data set is described as follows: Antiproliferative activity against human HL-60 cells assessed as increase in daunorubicin activity at 100 uM after 72 hrs in presence of 15 nM of daunorubicin by XTT assay.

Sequence of DNA topoisomerase 2-beta (Q02880 whole entry): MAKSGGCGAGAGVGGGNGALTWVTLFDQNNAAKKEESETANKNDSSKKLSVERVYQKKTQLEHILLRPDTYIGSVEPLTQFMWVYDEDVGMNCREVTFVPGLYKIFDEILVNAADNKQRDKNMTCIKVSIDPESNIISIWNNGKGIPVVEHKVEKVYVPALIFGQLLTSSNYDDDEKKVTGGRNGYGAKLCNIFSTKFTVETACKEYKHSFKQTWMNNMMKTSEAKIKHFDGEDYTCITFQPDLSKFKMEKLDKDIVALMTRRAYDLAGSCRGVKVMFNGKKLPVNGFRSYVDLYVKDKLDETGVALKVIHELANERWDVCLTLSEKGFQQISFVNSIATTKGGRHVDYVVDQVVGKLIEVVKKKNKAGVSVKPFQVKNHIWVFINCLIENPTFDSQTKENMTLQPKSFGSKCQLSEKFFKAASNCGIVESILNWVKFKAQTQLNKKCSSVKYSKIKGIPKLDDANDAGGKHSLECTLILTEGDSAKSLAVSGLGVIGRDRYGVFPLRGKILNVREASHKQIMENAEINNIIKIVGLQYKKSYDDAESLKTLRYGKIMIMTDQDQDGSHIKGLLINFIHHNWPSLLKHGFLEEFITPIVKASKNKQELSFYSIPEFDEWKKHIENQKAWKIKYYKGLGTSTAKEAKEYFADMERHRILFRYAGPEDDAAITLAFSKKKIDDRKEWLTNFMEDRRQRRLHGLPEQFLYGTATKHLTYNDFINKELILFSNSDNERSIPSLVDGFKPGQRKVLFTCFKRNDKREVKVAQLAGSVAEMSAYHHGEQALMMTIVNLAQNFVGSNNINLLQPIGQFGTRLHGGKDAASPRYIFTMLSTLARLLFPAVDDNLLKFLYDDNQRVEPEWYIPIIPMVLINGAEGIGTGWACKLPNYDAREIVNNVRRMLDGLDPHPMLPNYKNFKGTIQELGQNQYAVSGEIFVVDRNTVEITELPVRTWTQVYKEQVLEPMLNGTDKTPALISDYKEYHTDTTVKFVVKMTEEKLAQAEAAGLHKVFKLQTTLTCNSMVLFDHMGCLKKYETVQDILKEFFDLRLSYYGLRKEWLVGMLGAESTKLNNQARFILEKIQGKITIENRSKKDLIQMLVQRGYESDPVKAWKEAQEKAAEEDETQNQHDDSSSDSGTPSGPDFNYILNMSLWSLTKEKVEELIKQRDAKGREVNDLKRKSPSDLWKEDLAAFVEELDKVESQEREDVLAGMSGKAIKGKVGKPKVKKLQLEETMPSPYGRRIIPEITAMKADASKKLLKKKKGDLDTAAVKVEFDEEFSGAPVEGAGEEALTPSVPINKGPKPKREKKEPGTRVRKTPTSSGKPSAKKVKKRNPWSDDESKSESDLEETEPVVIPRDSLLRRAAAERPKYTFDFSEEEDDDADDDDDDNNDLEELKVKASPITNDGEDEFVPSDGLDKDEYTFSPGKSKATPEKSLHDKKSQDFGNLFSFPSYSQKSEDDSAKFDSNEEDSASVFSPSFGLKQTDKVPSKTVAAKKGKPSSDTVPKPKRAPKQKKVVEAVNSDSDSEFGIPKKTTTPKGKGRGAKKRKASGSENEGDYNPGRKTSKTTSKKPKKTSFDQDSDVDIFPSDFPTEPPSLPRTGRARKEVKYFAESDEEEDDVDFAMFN
Sequence of DNA topoisomerase 2-alpha (P11388 whole entry): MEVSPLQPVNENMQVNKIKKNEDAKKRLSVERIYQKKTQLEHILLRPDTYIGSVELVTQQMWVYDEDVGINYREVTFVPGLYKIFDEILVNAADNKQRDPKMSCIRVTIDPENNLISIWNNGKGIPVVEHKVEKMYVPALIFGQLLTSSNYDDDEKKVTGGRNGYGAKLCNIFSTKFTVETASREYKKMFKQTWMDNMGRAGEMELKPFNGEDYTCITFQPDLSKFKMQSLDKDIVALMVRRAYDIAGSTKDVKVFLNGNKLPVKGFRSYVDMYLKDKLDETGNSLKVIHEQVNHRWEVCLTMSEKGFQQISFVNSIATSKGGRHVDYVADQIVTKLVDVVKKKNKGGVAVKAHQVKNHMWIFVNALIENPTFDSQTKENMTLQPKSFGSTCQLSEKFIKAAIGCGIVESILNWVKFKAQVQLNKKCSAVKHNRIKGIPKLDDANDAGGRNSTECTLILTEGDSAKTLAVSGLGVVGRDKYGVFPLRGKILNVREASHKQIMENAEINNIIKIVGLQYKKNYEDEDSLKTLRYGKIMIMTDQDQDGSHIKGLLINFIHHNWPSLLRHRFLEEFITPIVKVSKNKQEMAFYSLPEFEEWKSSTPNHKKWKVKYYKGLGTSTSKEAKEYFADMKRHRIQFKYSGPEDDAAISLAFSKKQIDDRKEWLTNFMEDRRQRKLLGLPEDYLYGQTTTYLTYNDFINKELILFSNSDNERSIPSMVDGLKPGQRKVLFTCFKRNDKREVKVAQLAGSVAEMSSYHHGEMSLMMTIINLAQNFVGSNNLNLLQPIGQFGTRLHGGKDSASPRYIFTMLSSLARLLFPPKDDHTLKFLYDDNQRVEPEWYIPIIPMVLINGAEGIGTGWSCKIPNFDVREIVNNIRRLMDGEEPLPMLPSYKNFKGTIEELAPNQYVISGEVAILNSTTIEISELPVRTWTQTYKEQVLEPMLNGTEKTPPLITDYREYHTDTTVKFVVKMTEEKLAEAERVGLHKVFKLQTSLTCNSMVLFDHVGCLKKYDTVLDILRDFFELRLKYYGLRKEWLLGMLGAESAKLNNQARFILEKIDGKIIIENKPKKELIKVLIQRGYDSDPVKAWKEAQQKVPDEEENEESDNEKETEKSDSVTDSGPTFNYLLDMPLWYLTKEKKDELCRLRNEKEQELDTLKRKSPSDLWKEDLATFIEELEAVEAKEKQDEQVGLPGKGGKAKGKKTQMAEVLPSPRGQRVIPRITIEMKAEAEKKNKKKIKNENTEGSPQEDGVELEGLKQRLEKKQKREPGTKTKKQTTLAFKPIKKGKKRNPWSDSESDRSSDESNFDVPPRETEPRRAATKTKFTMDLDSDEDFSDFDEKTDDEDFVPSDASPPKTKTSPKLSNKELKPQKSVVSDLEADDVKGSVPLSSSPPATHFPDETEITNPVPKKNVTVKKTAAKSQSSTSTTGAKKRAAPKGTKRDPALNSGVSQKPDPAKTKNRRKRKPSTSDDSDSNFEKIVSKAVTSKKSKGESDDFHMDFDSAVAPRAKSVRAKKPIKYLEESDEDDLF

As to `O=C1CN(CC(O)CN2CC(=O)NC(=O)C2)CC(=O)N1`, the result with HL-60 [1] was Active.

For `COc1cccc2c1C(=O)c1c(O)c3c(c(O)c1C2=O)C[C@@](O)(C(C)=O)C[C@@H]3O[C@H]1C[C@H](N)[C@H](O)[C@H](C)O1` [DAUNORUBICIN], the Activity in data set [2] is recorded as 40%. In addition, the IC50 in the data set with HL-60 [3] amounted to 0.015 µM.

As for `CC(C)(CN1CC(=O)NC(=O)C1)N1CC(=O)NC(=O)C1`, the result in data set [4] was inactive.

Regarding `C[C@@H](CN1CC(=O)NC(=O)C1)N1CC(=O)NC(=O)C1` [DEXRAZOXANE], in data set [5], the EC50 is 101 µM. Besides, the Activity in data set [6] is 77%. Also, the values for the 50% inhibitory concentration (IC50) (on DNA topoisomerase 2-beta; in [7]; in the data set on HL-60 [3]) were 50 µM, 40 µM and 18 µM, respectively.

For the molecule `CN(CCN(C)C1CC(=O)NC1=O)C1CC(=O)NC1=O` (stereo unspecified), the result in the data set with HL-60 [8] and in the data set on HL-60 [1] was Active.

For orientation: IC50 means the midpoint of a concentration-inhibition curve. The term EC50 denotes the midpoint of the concentration-response curve.
